Experiments:
Trypanosoma cruzi [1] = test: Antitrypanosomal activity against Trypanosoma cruzi Tulahuen 2 at 25 uM relative to nifurtimox; type: functional; conditions: read-out: GI
Procedure, shortened: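 Epimastigotes of Tulahuen 2 strain exposed to 25 µM compound, up to 1% DMSO. A600 read right after inoculation (day 0) and at day 5. %inhibition = {1 − [(Ap − A0p)/(Ac − A0c)]} × 100 against drug-free control. Means of three independent experiments; nifurtimox as reference drug.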

Trypanosoma cruzi [2] = test: Antitrypanosomal activity against Trypanosoma cruzi Tulahuen 2; type: functional, organism-based
Procedure, shortened: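 Epimastigotes of T. cruzi Tulahuen 2 grown with compound, up to 1% DMSO tolerated. Growth followed as absorbance at 600 nm at day 0 and day 5. Percent inhibition taken relative to drug-free control. IC50 determined only for compounds giving >80% inhibition at 25 µM. Means of three independent experiments; nifurtimox reference.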

J774 [3] = test: Cytotoxicity against mouse J774 cells after 48 hrs by MTT assay; type: cell-based; conditions: J774, 48 h
Procedure, shortened: (§1)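 J-774 macrophages seeded at 100.000 cells/well in RPMI 1640 with 20% heat-inactivated FCS, attached 48 h at 37 °C, 5% CO2. Exposed to 100, 200 or 400 µM for 48 h, washed with PBS, then MTT 0.4 mg/mL for 3 h at 37 °C. Formazan dissolved in DMSO, OD595 read. %cytotoxicity corrected for compound-in-medium blanks; triplicate wells, six growth controls.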

J774 [4] = test: Cytotoxicity against mouse J774 cells at 400 uM after 48 hrs by MTT assay; type: cell-based; conditions: j774, 48 h; procedure, shortened: as §1
[5] = Selectivity index, ratio of IC50 for mouse J774 cells to IC50 for Trypanosoma cruzi Tulahuen 2; type: toxicity, cell-based; conditions: J774 cells (versus Trypanosoma cruzi Tulahuen 2), read-out: Ratio IC50

Row | Structure (SMILES) | inhibition of growth at 25 µM (Trypanosoma cruzi [1]) [%] | other results
1 | O=C(N/N=C/c1ccccc1)c1nc2ccccc2nc1-c1ccccc1 | 3 | 
2 | O=C(N/N=C/c1ccc(F)cc1)c1nc2ccccc2nc1-c1ccccc1 | 22 | 
3 | O=C(N/N=C/c1ccc(Br)cc1)c1nc2ccccc2nc1-c1ccccc1 | 40 | 
4 | O=C(N/N=C/c1ccncc1)c1nc2ccccc2nc1-c1ccccc1 | 0 | 
5 | CN(C)c1ccc(/C=N/NC(=O)c2nc3ccccc3nc2-c2ccccc2)cc1 | 29 | 
6 | O=C(N/N=C/c1ccc([N+](=O)[O-])cc1)c1nc2ccccc2nc1-c1ccccc1 | 19 | 
7 | O=C(N/N=C/c1ccccc1O)c1nc2ccccc2nc1-c1ccccc1 | 96 | IC50 (Trypanosoma cruzi [2]): 15.9 µM; IC50 (J774 [3]): > 400 µM; Activity (J774 [4]): 14%; selectivity ratio [5]: > 25.2
8 | O=C(N/N=C/c1ccc(O)cc1)c1nc2ccccc2nc1-c1ccccc1 | 27 | 
9 | O=C(N/N=C/c1ccccn1)c1nc2ccccc2nc1-c1ccccc1 | 0 | 
10 | Cc1nc2ccccc2nc1C(=O)N/N=C/c1ccccc1O | 81 | IC50 (Trypanosoma cruzi [2]): 20 µM; IC50 (J774 [3]): > 400 µM; Activity (J774 [4]): 12%; selectivity ratio [5]: > 20
11 | O=C(N/N=C/c1ccc(Cl)cc1)c1nc2ccccc2nc1-c1ccccc1 | 53 | 
12 | CC(C)c1ccc(/C=N/NC(=O)c2nc3ccccc3nc2-c2ccccc2)cc1 | 36 | 
13 | O=C(N/N=C/c1ccccc1Cl)c1nc2ccccc2nc1-c1ccccc1 | 35 | 
14 | O=C(N/N=C/c1cccc(Cl)c1)c1nc2ccccc2nc1-c1ccccc1 | 47 | 
15 | O=C(N/N=C/c1ccco1)c1nc2ccccc2nc1-c1ccccc1 | 0 | 
16 | CC(=O)N1CCN(c2ccc(OCC3COC(Cn4ccnc4)(c4ccc(Cl)cc4Cl)O3)cc2)CC1 (centres undefined) [KETOCONAZOLE] |  | IC50 (J774 [3]): < 50 µM; Activity (J774 [4]): 100%; selectivity ratio [5]: < 5
17 | CN(C/C=C/C#CC(C)(C)C)Cc1cccc2ccccc12 [TERBINAFINE] |  | IC50 (J774 [3]): 88 µM; Activity (J774 [4]): 100%; selectivity ratio [5]: 5.1

From ChEMBL document CHEMBL1140888, “Synthesis, trypanocidal activity and docking studies of novel quinoxaline-N-acylhydrazones, designed as cruzain inhibitors candidates” (Bioorg Med Chem, 2009)
